Experimental data as given in ChEMBL document CHEMBL4312005, “Optimization of pyrrolizine-based Schiff bases with 4-thiazolidinone motif: Design, synthesis and investigation of cytotoxicity and anti-inflammatory potency” (Eur J Med Chem, 2020).
Blank lines part the entries; values can stand above or below the compound they belong to.

Tests used:
Rattus norvegicus [1] = assay: Antiinflammatory activity against albino rats assessed as inhibition of carrageenan-induced paw edema at 0.5 mmol, po measured after 2 hrs relative to control; assay type: functional
How it was run: (§1)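 Carrageenan rat paw edema (Winter method) in male and female adult albino rats (100-140 g). […] Swelling inhibition expressed as % of control at 2-4 h after carrageenan injection.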

MRC5 = assay: Cytotoxicity against human MRC5 cells assessed as reduction in cell growth incubated for 72 hrs by MTT assay; assay type: cell-based; conditions: MRC5, 72 h
How it was run: (§2)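 MTT assay on MCF-7, A2780, HT29 and normal MRC5 fibroblast lines (ATCC) grown in DMEM with 10% FBS. Cells exposed to compounds for 72 h, then reduced MTT read at 570 nm.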

[2] = Selectivity index, ratio of IC50 for cytotoxicity against human MRC5 cells to IC50 for antiproliferative activity against human A2780 cells; conditions: MRC5 cells versus A2780 cells
A2780 = assay: Antiproliferative activity against human A2780 cells assessed as reduction in cell growth incubated for 72 hrs by MTT assay; assay type: functional, cell-based; conditions: A2780, 72 h; how it was run: as §2
MCF7 [3] = assay: Antiproliferative activity against human MCF7 cells assessed as reduction in cell growth incubated for 72 hrs by MTT assay; assay type: functional, cell-based; conditions: MCF7, 72 h; how it was run: as §2
[4] = biological target: Prostaglandin G/H synthase 1 (Homo sapiens, UniProt P23219); assay: Inhibition of human COX1 using arachidonic acid as substrate incubated for 2 mins by ELISA method
Rattus norvegicus [5] = assay: Antiinflammatory activity against albino rats assessed as inhibition of carrageenan-induced paw edema at 0.5 mmol, po measured after 4 hrs relative to control; assay type: functional; how it was run: as §1
HT-29 = assay: Antiproliferative activity against human HT-29 cells assessed as reduction in cell growth incubated for 72 hrs by MTT assay; assay type: functional, cell-based; conditions: HT-29, 72 h; how it was run: as §2
[6] = Selectivity index, ratio of IC50 for cytotoxicity against human MRC5 cells to IC50 for antiproliferative activity against human MCF7 cells; conditions: MRC5 cells versus MCF7 cells
MCF7 [7] = assay: Cell cycle arrest in human MCF7 cells assessed as subG1 accumulation at 1 uM incubated for 24 hrs by propidium iodide based flow cytometry (reference value: 0.6 to 3 %); assay type: functional
MCF7 [8] = assay: Induction of apoptosis in human MCF7 cells assessed as viable cells at 5 uM incubated for 24 hrs by annexin V FITC and propidium iodide staining based flow cytometry (reference value: 76 to 95.9 %); assay type: functional; conditions: MCF7, 24 h, read-out: Activity
MCF7 [9] = assay: Induction of apoptosis in human MCF7 cells assessed as necrotic cells at 5 uM incubated for 24 hrs by annexin V FITC and propidium iodide staining based flow cytometry (reference value: 4.1 to […]); assay type: functional
MCF7 [10] = assay: Induction of apoptosis in human MCF7 cells assessed as necrotic cells at 1 uM incubated for 24 hrs by annexin V FITC and propidium iodide staining based flow cytometry (reference value: 4.1 to […]); assay type: functional
MCF7 [11] = assay: Induction of apoptosis in human MCF7 cells assessed as early apoptotic cells at 1 uM incubated for 24 hrs by annexin V FITC and propidium iodide staining based flow cytometry (reference value: 0 to 9 %); assay type: functional
MCF7 [12] = assay: Induction of apoptosis in human MCF7 cells assessed as late apoptotic cells at 10 uM incubated for 24 hrs by annexin V FITC and propidium iodide staining based flow cytometry (reference value: 0 to 2.5 %); assay type: functional
MCF7 [13] = assay: Cell cycle arrest in human MCF7 cells assessed as G1 accumulation at 1 uM incubated for 24 hrs by propidium iodide based flow cytometry (reference value: 49.6 to 55.1 %); assay type: functional
MCF7 [14] = assay: Induction of apoptosis in human MCF7 cells assessed as early apoptotic cells at 5 uM incubated for 24 hrs by annexin V FITC and propidium iodide staining based flow cytometry (reference value: 0 to 9 %); assay type: functional
MCF7 [15] = assay: Induction of apoptosis in human MCF7 cells assessed as late apoptotic cells at 5 uM incubated for 24 hrs by annexin V FITC and propidium iodide staining based flow cytometry (reference value: 0 to 2.5 %); assay type: functional
MCF7 [16] = assay: Cell cycle arrest in human MCF7 cells assessed as S phase accumulation at 1 uM incubated for 24 hrs by propidium iodide based flow cytometry (reference value: 17.3 to 28.5 %); assay type: functional
MCF7 [17] = assay: Cell cycle arrest in human MCF7 cells assessed as G1 accumulation at 5 uM incubated for 24 hrs by propidium iodide based flow cytometry (reference value: 49.6 to 55.1 %); assay type: functional
MCF7 [18] = assay: Induction of apoptosis in human MCF7 cells assessed as late apoptotic cells at 1 uM incubated for 24 hrs by annexin V FITC and propidium iodide staining based flow cytometry (reference value: 0 to 2.5 %); assay type: functional
MCF7 [19] = assay: Cell cycle arrest in human MCF7 cells assessed as S phase accumulation at 10 uM incubated for 24 hrs by propidium iodide based flow cytometry (reference value: 17.3 to 28.5 %); assay type: functional
[20] = Selectivity index, ratio of IC50 for cytotoxicity against human MRC5 cells to IC50 for antiproliferative activity against human HT-29 cells; conditions: MRC5 cells versus HT-29 cells
MCF7 [21] = assay: Cell cycle arrest in human MCF7 cells assessed as G2/M phase accumulation at 1 uM incubated for 24 hrs by propidium iodide based flow cytometry (reference value: 17.2 to 26.8 %); assay type: functional
MCF7 [22] = assay: Induction of apoptosis in human MCF7 cells assessed as early apoptotic cells at 10 uM incubated for 24 hrs by annexin V FITC and propidium iodide staining based flow cytometry (reference value: 0 to 9 %); assay type: functional
MCF7 [23] = assay: Cell cycle arrest in human MCF7 cells assessed as S phase accumulation at 5 uM incubated for 24 hrs by propidium iodide based flow cytometry (reference value: 17.3 to 28.5 %); assay type: functional
MCF7 [24] = assay: Induction of apoptosis in human MCF7 cells assessed as necrotic cells at 10 uM incubated for 24 hrs by annexin V FITC and propidium iodide staining based flow cytometry (reference value: 4.1 to […]); assay type: functional
MCF7 [25] = assay: Cell cycle arrest in human MCF7 cells assessed as subG1 accumulation at 5 uM incubated for 24 hrs by propidium iodide based flow cytometry (reference value: 0.6 to 3 %); assay type: functional
MCF7 [26] = assay: Cell cycle arrest in human MCF7 cells assessed as G1 accumulation at 10 uM incubated for 24 hrs by propidium iodide based flow cytometry (reference value: 49.6 to 55.1 %); assay type: functional
MCF7 [27] = assay: Antiproliferative activity against human MCF7 cells assessed as cell viability at 5 uM incubated for 48 hrs by MTT assay (reference value: 100 %); assay type: functional; conditions: MCF7, 48 h, read-out: Activity
How it was run: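 Preliminary single-dose screen by MTT assay. MCF-7 cells grown in DMEM/10% FBS were exposed to 5 μM compound for 48 h, and growth% was determined. Values are mean ± S.D., n = 6.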

MCF7 [28] = assay: Induction of apoptosis in human MCF7 cells assessed as viable cells at 10 uM incubated for 24 hrs by annexin V FITC and propidium iodide staining based flow cytometry (reference value: 76 to 95.9 %); assay type: functional; conditions: MCF7, 24 h, read-out: Activity
MCF7 [29] = assay: Cell cycle arrest in human MCF7 cells assessed as G2/M phase accumulation at 10 uM incubated for 24 hrs by propidium iodide based flow cytometry (reference value: 17.2 to 26.8 %); assay type: functional
MCF7 [30] = assay: Cell cycle arrest in human MCF7 cells assessed as G2/M phase accumulation at 5 uM incubated for 24 hrs by propidium iodide based flow cytometry (reference value: 17.2 to 26.8 %); assay type: functional
MCF7 [31] = assay: Cell cycle arrest in human MCF7 cells assessed as subG1 accumulation at 10 uM incubated for 24 hrs by propidium iodide based flow cytometry (reference value: 0.6 to 3 %); assay type: functional
MCF7 [32] = assay: Induction of apoptosis in human MCF7 cells assessed as viable cells at 1 uM incubated for 24 hrs by annexin V FITC and propidium iodide staining based flow cytometry (reference value: 76 to 95.9 %); assay type: functional; conditions: MCF7, 24 h, read-out: Activity

Chain of Prostaglandin G/H synthase 1 (P23219 whole entry): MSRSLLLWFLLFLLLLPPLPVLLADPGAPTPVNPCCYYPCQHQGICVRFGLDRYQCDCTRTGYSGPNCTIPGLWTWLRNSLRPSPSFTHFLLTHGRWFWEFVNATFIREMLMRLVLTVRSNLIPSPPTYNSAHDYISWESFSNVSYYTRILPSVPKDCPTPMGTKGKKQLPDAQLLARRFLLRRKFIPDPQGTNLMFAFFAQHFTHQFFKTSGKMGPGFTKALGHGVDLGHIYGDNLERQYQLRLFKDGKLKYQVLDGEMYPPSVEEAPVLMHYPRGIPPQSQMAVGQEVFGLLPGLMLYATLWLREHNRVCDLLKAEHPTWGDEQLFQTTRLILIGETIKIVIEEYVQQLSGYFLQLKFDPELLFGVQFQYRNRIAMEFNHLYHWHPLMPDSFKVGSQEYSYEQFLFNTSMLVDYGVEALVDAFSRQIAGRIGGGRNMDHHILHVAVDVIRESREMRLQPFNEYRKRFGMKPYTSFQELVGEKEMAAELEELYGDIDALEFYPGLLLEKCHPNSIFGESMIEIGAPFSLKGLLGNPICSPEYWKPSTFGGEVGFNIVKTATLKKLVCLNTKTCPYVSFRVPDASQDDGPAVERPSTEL

Structure (SMILES): CCC1SCC(=O)N1c1c(C#N)c2n(c1C(=O)Nc1ccc(Cl)cc1)CCC2 (stereo unspecified)
inhibition (INH) (Rattus norvegicus [1]): 21.76%
IC50 (MRC5): 0.91 µM
selectivity ratio [2]: 3 to 15
IC50 (A2780): 0.31 µM
IC50 (MCF7 [3]): 0.21 µM
IC50 [4]: > 100 µM
inhibition (INH) (Rattus norvegicus [5]): 32.48%
IC50 (HT-29): 0.2 µM
selectivity ratio [6]: 3 to 15

Structure (SMILES): CC/C=N/c1c(C#N)c2n(c1C(=O)Nc1ccc(Cl)cc1)CCC2
inhibition (INH) (Rattus norvegicus [1]): 19.17%
IC50 (MRC5): 0.17 µM
IC50 (A2780): 0.58 µM
IC50 (MCF7 [3]): 0.74 µM
IC50 [4]: 15.6 µM
inhibition (INH) (Rattus norvegicus [5]): 24.06%
IC50 (HT-29): 1.02 µM

Structure (SMILES): CC/C=N/c1c(C#N)c2n(c1C(=O)Nc1ccc(C)cc1)CCC2
IC50 (MRC5): 0.56 µM
IC50 (A2780): 3.88 µM
IC50 (MCF7 [3]): 0.84 µM
IC50 [4]: 27.7 µM
IC50 (HT-29): 0.61 µM

Structure (SMILES): N#Cc1c(/N=C/c2cccnc2)c(C(=O)Nc2ccc(Br)cc2)n2c1CCC2
IC50 (MRC5): 25.6 µM
selectivity ratio [20]: 1 to 10
selectivity ratio [2]: 1 to 10
IC50 (A2780): 23 µM
IC50 (MCF7 [3]): 11.3 µM
IC50 [4]: > 100 µM
viability at 5 µM (MCF7 [27]): 81%
IC50 (HT-29): 2.63 µM
selectivity ratio [6]: 1 to 10

Structure (SMILES): N#Cc1c(/N=C/c2ccc(Cl)cc2)c(C(=O)Nc2ccc(Br)cc2)n2c1CCC2
IC50 (MRC5): 13.8 µM
selectivity ratio [20]: 2 to 52
selectivity ratio [2]: 2 to 52
IC50 (A2780): 8.3 µM
IC50 (MCF7 [3]): 6.03 µM
IC50 [4]: > 100 µM
viability at 5 µM (MCF7 [27]): 73%
IC50 (HT-29): 7.79 µM
selectivity ratio [6]: 2 to 52

Further compounds by falling IC50 (HT-29), results first:

IC50 (A2780): 0.47 µM
IC50 (MCF7 [3]): 0.49 µM
IC50 [4]: 72 µM
IC50 (HT-29): 14.5 µM
Structure (SMILES): N#Cc1c(/N=C/c2ccc(O)cc2)c(C(=O)Nc2ccc(Br)cc2)n2c1CCC2
Activity (MCF7 [7]): 0.4%
viability at 5 µM (MCF7 [8]): 66.3%
Activity (MCF7 [9]): 17.8%
Activity (MCF7 [10]): 14.3%
Activity (MCF7 [11]): 10.2%
Activity (MCF7 [12]): 5.2%
Activity (MCF7 [13]): 31.7%
Activity (MCF7 [14]): 8.6%
inhibition (INH) (Rattus norvegicus [1]): 28.15%
Activity (MCF7 [15]): 7.4%
Activity (MCF7 [16]): 54.1%
IC50 (MRC5): 25 µM
Activity (MCF7 [17]): 28.9%
Activity (MCF7 [18]): 9.8%
Activity (MCF7 [19]): 51.9%
selectivity ratio [20]: 2 to 52
selectivity ratio [2]: 2 to 52
Activity (MCF7 [21]): 14.2%
Activity (MCF7 [22]): 5%
Activity (MCF7 [23]): 49.7%
Activity (MCF7 [24]): 20.6%
inhibition (INH) (Rattus norvegicus [5]): 44.51%
Activity (MCF7 [25]): 0.4%
Activity (MCF7 [26]): 27.9%
viability at 5 µM (MCF7 [27]): 69%
viability at 10 µM (MCF7 [28]): 69.2%
Activity (MCF7 [29]): 19.8%
Activity (MCF7 [30]): 22%
selectivity ratio [6]: 2 to 52
Activity (MCF7 [31]): 0.8%
viability at 1 µM (MCF7 [32]): 65.7%

IC50 (HT-29): 12.7 µM
Structure (SMILES): CS(=O)(=O)CCNCc1ccc(-c2ccc3ncnc(Nc4ccc(OCc5cccc(F)c5)c(Cl)c4)c3c2)o1 [LAPATINIB]
IC50 (MRC5): 13.7 µM
